Activity, EC50 and solubility data for six compounds are collected here from ChEMBL document CHEMBL3259694, “Design and synthesis of molecular probes for the determination of the target of the anthelmintic drug praziquantel” (Bioorg Med Chem Lett, 2014).

What is called EC50 is the concentration needed to bring the measured effect to its halfway point.

Data set [1] concerns Schistosoma mansoni. Description: Anthelmintic activity against sexually mature Schistosoma mansoni PR-1 adult worm assessed as worm contractility and little movement at >60 uM incubated for overnight measured after 7 days drug wash-out period by stereomicroscopic analysis. It counts as functional, organism-based. A digest of the protocol:
(§1)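 Adult male worms exposed in vitro overnight to a range of concentrations, then washed and kept 7 days in drug-free medium. Motility, contraction and survival were scored at day 7. EC50 was taken from dose-response curves of percent worms alive at day 7 against log concentration, as mean and SEM of three replicates, with 95% confidence intervals.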

Data set [2] deals with Schistosoma mansoni. Description: Anthelmintic activity against sexually mature Schistosoma mansoni PR-1 adult worm assessed as parasite death incubated for overnight measured after 7 days drug wash-out period by stereomicroscopic analysis. It counts as functional, organism-based. The conditions noted are these: PR-1, 168 h. In outline:
as §1

The test system of data set [3] is Schistosoma mansoni. Description: Anthelmintic activity against sexually mature Schistosoma mansoni PR-1 adult worm assessed immediate worm shortening by stereomicroscopic analysis. It counts as functional, organism-based. In outline:
(§2)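 Adult male worms were watched for contraction, shortening or paralysis at once on addition of the compound. Worms were then kept overnight in its presence before washout.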

Data set [4] deals with Schistosoma mansoni. Description: Anthelmintic activity against sexually mature Schistosoma mansoni PR-1 adult worm assessed as loosely curled worm with little movement at >100 uM incubated for overnight measured after 7 days drug wash-out period by stereomicroscopic analysis. It counts as functional, organism-based. In outline:
as §1

For data set [5], the system named is Schistosoma mansoni. Put plainly: Anthelmintic activity against sexually mature Schistosoma mansoni PR-1 adult worm assessed immediate worm contraction by stereomicroscopic analysis. It counts as functional, organism-based. In outline:
as §2

The nature of data set [6]: Solubility in 1% DMSO at 300 uM. It counts as physicochemical.
Data set [7] relates to Schistosoma mansoni. Put plainly: Anthelmintic activity against sexually mature Schistosoma mansoni PR-1 adult worm assessed as parasite death by measuring worm contractility at 1 uM incubated for overnight measured after 7 days drug wash-out period by stereomicroscopic analysis. It counts as functional, organism-based. A digest of the protocol:
as §1

Data set [8] relates to Schistosoma mansoni. Description: Anthelmintic activity against sexually mature Schistosoma mansoni PR-1 adult worm assessed as parasite death by measuring worm contractility at 0.3 uM incubated for overnight measured after 7 days drug wash-out period by stereomicroscopic analysis. It counts as functional, organism-based. A digest of the protocol: as §1
The test system of data set [9] is Schistosoma mansoni. Description: Anthelmintic activity against sexually mature Schistosoma mansoni PR-1 adult worm assessed as worm contractility without movement at >40 uM incubated for overnight measured after 7 days drug wash-out period by stereomicroscopic analysis. It counts as functional, organism-based. In outline: as §1
For data set [10], the system named is Schistosoma mansoni. Put plainly: Anthelmintic activity against sexually mature Schistosoma mansoni PR-1 adult worm assessed immediate worm paralysis by stereomicroscopic analysis. It counts as functional, organism-based. A digest of the protocol:
as §2

Data set [11] can be described thus: Solubility in 1% DMSO at >300 uM. It counts as physicochemical.

The source made the active and inactive calls. No cut-off for these calls is given here.

Take `O=C(C1CCCCC1)N1CC(=O)N2CCc3ccccc3[C@H]2C1`: the outcome in the data set on Schistosoma mansoni [1] was Active. Moreover, the EC50 with Schistosoma mansoni [2] is 78.1 µM.

On to `C#CCN(C(=O)c1ccc(C2(C(F)(F)F)N=N2)cc1)c1ccc(C(=O)N2CC(=O)N3CCc4ccccc4[C@@H]3C2)cc1`, for which the result in the data set on Schistosoma mansoni [3] and in the data set on Schistosoma mansoni [5] was inactive. Besides, in the data set with Schistosoma mansoni [4], the result was Active. The half-maximal effective concentration (EC50) in the data set on Schistosoma mansoni [2] worked out at 132 µM. Besides, in data set [6], the solubility entry is on record as “soluble”.

As to `O=C(C1CCCCC1)N1CC(=O)N2CCc3ccccc3C2C1` (racemic) [PRAZIQUANTEL], the 50% effective concentration (EC50) with Schistosoma mansoni [2] turned out to be 2.5 µM. The outcome in the data set on Schistosoma mansoni [7] was Active.

In the case of `O=C(C1CCCCC1)N1CC(=O)N2CCc3ccccc3[C@@H]2C1` [PRAZIQUANTEL, (R)-], in the data set on Schistosoma mansoni [8], the outcome was Active. In addition, the EC50 with Schistosoma mansoni [2] was 0.5 µM.

Take `Cc1cc(C)n2c1C=C1C=CC(CCC(=O)N3CC(=O)N4CCc5ccccc5[C@@H]4C3)=[N+]1[B-]2(F)F`: in the data set with Schistosoma mansoni [9], the outcome was Active. Besides, the result in the data set on Schistosoma mansoni [10] and with Schistosoma mansoni [5] was inactive. Further, the EC50 in the data set on Schistosoma mansoni [2] was 53.3 µM.

As for `C#CCN(Cc1ccc(C(=O)N2CC(=O)N3CCc4ccccc4[C@@H]3C2)cc1)C(=O)CCCCCNC(=O)CCC1(C)N=N1`, the solubility entry in [11] is “soluble”. The EC50 in the data set with Schistosoma mansoni [2] is greater than 300 µM.
